Test results reported in ChEMBL document CHEMBL3352597, “Heck products of parthenolide and melampomagnolide-B as anticancer modulators that modify cell cycle progression” (Eur J Med Chem, 2014).
Active and inactive are the calls of the source. No cut-off for these calls is given here.

Assays:
Format in all cases: functional
786-0 = assay: Anticancer activity against human 786-0 cells
Method in brief: (§1)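 NCI 60 human cancer cell line panel, multiple-dose testing at five concentrations (10^-4, 10^-5, 10^-6, 10^-7 and 10^-8 M). Dose-response curves plot cytotoxic effect against log10 of drug concentration for each cell line. GI50 is the molar concentration giving 50% growth inhibition; LC50 is the concentration killing 50% of cells.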

SR = assay: Anticancer activity against human SR cells
Method in brief: (§2)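 NCI 60 human tumour cell line screen. A single-concentration pre-screen was run at 10^-5 M. Compounds selected from it were then tested at five concentrations, 10^-4 to 10^-8 M. Dose-response curves plotted cytotoxic effect against log10 of the drug concentration for each cell line. GI50 is the molar concentration giving 50% growth inhibition, and LC50 the concentration killing 50% of cells.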

A549 = assay: Anticancer activity against human A549 cells; method in brief: as §1
NCI-H23 = assay: Anticancer activity against human NCI-H23 cells; method in brief: as §1
SN12C = assay: Anticancer activity against human SN12C cells; method in brief: as §1
[1] = Anticancer activity against human BT549 cells; method in brief: as §1
[2] = Anticancer activity against human MOLT4 cells; method in brief: as §1
[3] = Anticancer activity against human SKOV3 cells; method in brief: as §1
SK-MEL-5 = assay: Anticancer activity against human SK-MEL-5 cells; method in brief: as §1
A498 = assay: Anticancer activity against human A498 cells; method in brief: as §1
KM12 = assay: Anticancer activity against human KM12 cells; method in brief: as §1
MDA-MB-435 = assay: Anticancer activity against human MDA-MB-435 cells; method in brief: as §1
ACHN = assay: Anticancer activity against human ACHN cells; method in brief: as §1
SNB-75 = assay: Anticancer activity against human SNB75 cells; method in brief: as §2
IGROV-1 = assay: Anticancer activity against human IGROV1 cells; method in brief: as §1
SW-620 = assay: Anticancer activity against human SW620 cells; method in brief: as §2
[4] = Anticancer activity against human UO31 cells; method in brief: as §2
CAKI-1 = assay: Anticancer activity against human CAKI-1 cells; method in brief: as §1
MCF7 = assay: Anticancer activity against human MCF7 cells; method in brief: as §1
MDA-MB-468 = assay: Anticancer activity against human MDA-MB-468 cells; method in brief: as §1
[5] = Anticancer activity against human OVCAR5 cells; method in brief: as §1
Malme-3M = assay: Anticancer activity against human MALME-3M cells; method in brief: as §1
[6] = Anticancer activity against human OVCAR4 cells; method in brief: as §1
[7] = Anticancer activity against human COLO205 cells; method in brief: as §1
K562 = assay: Anticancer activity against human K562 cells; method in brief: as §1
HOP-62 = assay: Anticancer activity against human HOP62 cells; method in brief: as §1
[8] = Anticancer activity against human UACC62 cells; method in brief: as §2
M14 = assay: Anticancer activity against human M14 cells; method in brief: as §1
NCI-H460 = assay: Anticancer activity against human NCI-H460 cells; method in brief: as §1
MDA-MB-231 = assay: Anticancer activity against human MDA-MB-231 cells; method in brief: as §1
SF-268 = assay: Anticancer activity against human SF268 cells; method in brief: as §1
HT-29 = assay: Anticancer activity against human HT-29 cells; method in brief: as §1
U-251 = assay: Anticancer activity against human U251 cells; method in brief: as §2
NCI-H226 = assay: Anticancer activity against human NCI-H226 cells; method in brief: as §1
[9] = Anticancer activity against human OVCAR3 cells; method in brief: as §1
[10] = Anticancer activity against human RXF393 cells; method in brief: as §1
[11] = Anticancer activity against human NCI-ADR-RES cells; method in brief: as §1
[12] = Anticancer activity against human Hs 578T cells; method in brief: as §1
SK-MEL-2 = assay: Anticancer activity against human SK-MEL-2 cells; method in brief: as §1
SK-MEL-28 = assay: Anticancer activity against human SK-MEL-28 cells; method in brief: as §1
CCRF-CEM = assay: Anticancer activity against human CCRF-CEM cells; method in brief: as §1
[13] = Anticancer activity against human UACC257 cells; method in brief: as §2
HL-60(TB) = assay: Anticancer activity against human HL-60(TB) cells; method in brief: as §1
SNB-19 = assay: Anticancer activity against human SNB19 cells; method in brief: as §1
[14] = Anticancer activity against human SF295 cells; method in brief: as §1
[15] = Anticancer activity against human LOXIMVI cells; conditions: LOX IMVI; method in brief: as §1
NCI-H322M = assay: Anticancer activity against human NCI-H322M cells after 48 hrs; method in brief: as §1
[16] = Anticancer activity against human PC3 cells; method in brief: as §1
T47D = assay: Anticancer activity against human T47D cells; method in brief: as §2
[17] = Anticancer activity against human RPMI8226 cells; method in brief: as §1
DU-145 = assay: Anticancer activity against human DU145 cells after 48 hrs; conditions: DU-145, 48 h; method in brief: as §1
[18] = Anticancer activity against human HCC2998 cells; method in brief: as §1
[19] = read-out: LC50 (the source's name)

Structure (SMILES): C/C1=C\CC[C@@]2(C)O[C@@H]2[C@H]2OC(=O)/C(=C/c3ccsc3)[C@@H]2CC1
- GI50 (786-0): 35.7 µM
- CC50 (786-0; [19]): > 100 µM
- GI50 (SR): 20.7 µM
- CC50 (SR; [19]): > 100 µM
- GI50 (A549): 29.8 µM
- CC50 (A549; [19]): > 100 µM
- GI50 (NCI-H23): 23 µM
- CC50 (NCI-H23; [19]): > 100 µM
- GI50 (SN12C): 25.8 µM
- CC50 (SN12C; [19]): > 100 µM
- GI50 ([1]; BT-549): 20.1 µM
- CC50 ([1]; BT-549, read-out: LC50 (the source's name)): 88.2 µM
- GI50 ([2]; MOLT-4): 25.7 µM
- CC50 ([2]; MOLT-4, read-out: LC50 (the source's name)): > 100 µM
- GI50 ([3]; SK-OV-3): 44.9 µM
- CC50 ([3]; SK-OV-3, read-out: LC50 (the source's name)): > 100 µM
- GI50 (SK-MEL-5): 16.3 µM
- LC50 (SK-MEL-5): 60.4 µM
- GI50 (A498): 17.5 µM
- CC50 (A498; [19]): > 100 µM
- GI50 (KM12): 20.4 µM
- CC50 (KM12; [19]): 86.7 µM
- GI50 (MDA-MB-435): 18.3 µM
- CC50 (MDA-MB-435; [19]): > 100 µM
- GI50 (ACHN): 32.8 µM
- CC50 (ACHN; [19]): > 100 µM
- GI50 (SNB-75): 21.5 µM
- CC50 (SNB-75; [19]): > 100 µM
- GI50 (IGROV-1): 27.9 µM
- CC50 (IGROV-1; [19]): > 100 µM
- GI50 (SW-620): 22.9 µM
- CC50 (SW-620; [19]): > 100 µM
- GI50 ([4]; UO-31): 27.3 µM
- CC50 ([4]; UO-31, read-out: LC50 (the source's name)): > 100 µM
- GI50 (CAKI-1): 30.9 µM
- CC50 (CAKI-1; [19]): > 100 µM
- GI50 (MCF7): 20 µM
- CC50 (MCF7; [19]): > 100 µM
- GI50 (MDA-MB-468): 17.7 µM
- LC50 (concentration killing 50% of cells) (MDA-MB-468): > 100 µM
- GI50 ([5]; OVCAR-5): 48.1 µM
- CC50 ([5]; OVCAR-5, read-out: LC50 (the source's name)): > 100 µM
- GI50 (Malme-3M): 22.5 µM
- CC50 (Malme-3M; [19]): > 100 µM
- GI50 ([6]; OVCAR-4): 24.3 µM
- CC50 ([6]; OVCAR-4, read-out: LC50 (the source's name)): > 100 µM
- GI50 ([7]; COLO 205): 22.6 µM
- CC50 ([7]; COLO 205, read-out: LC50 (the source's name)): 90.9 µM
- GI50 (K562): 25.2 µM
- CC50 (K562; [19]): > 100 µM
- GI50 (HOP-62): 35.8 µM
- CC50 (HOP-62; [19]): > 100 µM
- GI50 ([8]; UACC-62): 13.8 µM
- CC50 ([8]; UACC-62, read-out: LC50 (the source's name)): 76.6 µM
- GI50 (M14): 20.5 µM
- CC50 (M14; [19]): > 100 µM
- GI50 (NCI-H460): 29.3 µM
- CC50 (NCI-H460; [19]): > 100 µM
- GI50 (MDA-MB-231): 16 µM
- LC50 (concentration killing 50% of cells) (MDA-MB-231): 81.8 µM
- GI50 (SF-268): 21.3 µM
- CC50 (SF-268; [19]): > 100 µM
- GI50 (HT-29): 27 µM
- CC50 (HT-29; [19]): > 100 µM
- GI50 (U-251): 21.7 µM
- CC50 (U-251; [19]): > 100 µM
- GI50 (NCI-H226): 30.2 µM
- CC50 (NCI-H226; [19]): > 100 µM
- GI50 ([9]; OVCAR-3): 20.5 µM
- CC50 ([9]; OVCAR-3, read-out: LC50 (the source's name)): > 100 µM
- GI50 ([10]; RXF 393): 18.1 µM
- CC50 ([10]; RXF 393, read-out: LC50 (the source's name)): > 100 µM
- GI50 [11]: 23.6 µM
- CC50 [11, 19]: > 100 µM
- GI50 [12]: 21.5 µM
- CC50 [12, 19]: > 100 µM
- GI50 (SK-MEL-2): inactive
- LC50 (SK-MEL-2): inactive
- GI50 (SK-MEL-28): 29.4 µM
- CC50 (SK-MEL-28; [19]): > 100 µM
- GI50 (CCRF-CEM): 19.1 µM
- CC50 (CCRF-CEM; [19]): > 100 µM
- GI50 ([13]; UACC-257): 16.6 µM
- CC50 ([13]; UACC-257, read-out: LC50 (the source's name)): > 100 µM
- GI50 (HL-60(TB)): 21.7 µM
- CC50 (HL-60(TB); [19]): 99.9 µM
- GI50 (SNB-19): 47.6 µM
- CC50 (SNB-19; [19]): > 100 µM
- GI50 ([14]; SF-295): 28.5 µM
- CC50 ([14]; SF-295, read-out: LC50 (the source's name)): > 100 µM
- GI50 [15]: 18 µM
- CC50 [15, 19]: 71.2 µM
- GI50 (NCI-H322M): 44.7 µM
- CC50 (NCI-H322M; [19]): > 100 µM
- GI50 ([16]; PC-3): 22.7 µM
- CC50 ([16]; PC-3, read-out: LC50 (the source's name)): > 100 µM
- GI50 (T47D): 29.5 µM
- CC50 (T47D; [19]): > 100 µM
- GI50 ([17]; RPMI-8226): 19.7 µM
- CC50 ([17]; RPMI-8226, read-out: LC50 (the source's name)): > 100 µM
- GI50 (DU-145): 25.7 µM
- CC50 (DU-145; [19]): > 100 µM
- GI50 ([18]; HCC 2998): 33.8 µM
- CC50 ([18]; HCC 2998, read-out: LC50 (the source's name)): > 100 µM
